Source: PubChem
TRPC6 act: mouse TRPC6 channel activators, primary screen, cell-based, HEK293, membrane potential dye. Short transient receptor potential channel 6 (Mus musculus), Q61143. AID 2550, 2010. B-score at 10 µM. HEK293-TRPC6 membrane potential dye fluorescence; stronger effect = higher value. 310,000 tested, 0.13% active;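 active = B-score of the integrated fluorescence ratio above library mean plus 3 SD, and starting fluorescence ratio within library mean plus 5 SD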;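 note: higher score means more depolarization so channel activation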
Target sequence (Q61143 whole entry, looked up): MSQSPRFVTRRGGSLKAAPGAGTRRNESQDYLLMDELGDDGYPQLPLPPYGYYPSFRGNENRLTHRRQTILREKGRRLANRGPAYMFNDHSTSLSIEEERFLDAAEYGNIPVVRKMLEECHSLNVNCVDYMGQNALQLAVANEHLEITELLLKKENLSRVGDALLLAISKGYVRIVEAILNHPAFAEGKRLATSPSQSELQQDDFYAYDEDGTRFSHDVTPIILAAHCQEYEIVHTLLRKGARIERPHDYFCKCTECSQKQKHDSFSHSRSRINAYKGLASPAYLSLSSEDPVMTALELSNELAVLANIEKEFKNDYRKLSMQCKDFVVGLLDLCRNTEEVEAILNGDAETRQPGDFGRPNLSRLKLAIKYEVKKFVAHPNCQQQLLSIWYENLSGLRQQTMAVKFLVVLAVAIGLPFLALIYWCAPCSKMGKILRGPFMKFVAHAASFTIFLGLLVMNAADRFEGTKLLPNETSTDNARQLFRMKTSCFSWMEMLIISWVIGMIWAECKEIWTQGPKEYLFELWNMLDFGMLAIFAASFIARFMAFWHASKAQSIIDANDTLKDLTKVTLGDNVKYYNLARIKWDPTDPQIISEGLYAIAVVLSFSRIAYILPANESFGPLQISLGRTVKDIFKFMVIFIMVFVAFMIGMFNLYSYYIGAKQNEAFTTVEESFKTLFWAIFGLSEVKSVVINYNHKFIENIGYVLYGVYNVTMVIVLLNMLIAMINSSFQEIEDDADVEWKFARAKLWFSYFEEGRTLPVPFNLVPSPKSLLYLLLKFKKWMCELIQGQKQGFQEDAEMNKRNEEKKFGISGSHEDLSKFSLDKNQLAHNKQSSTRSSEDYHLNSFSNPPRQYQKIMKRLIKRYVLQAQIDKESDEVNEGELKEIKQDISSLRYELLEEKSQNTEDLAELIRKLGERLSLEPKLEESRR
TRPC4 inh: inhibitors of mouse TRPC4 channel, primary screen, Fluo4 calcium, HEK293 TRPC4beta/mu-opioid cells. B-score at 10 µM. AID 2247, 2010. Short transient receptor potential channel 4 (Mus musculus), Q9QUQ5. DAMGO-evoked Fluo4 calcium flux; stronger effect = lower value. 300,000 tested, 0.39% active;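 active = B-score over 3 SD under the library average, no early fluorescence shift, positive overall ratio signal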
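Assay system: HEK293 cells with stable TRPC4beta plus mu-opioid receptor expression; Probe or stimulus: DAMGO in two steps, submaximal then maximal; Dosing: single-point compound dosing; Measured by: Fluo4 calcium-dye fluorescence, kinetic read; Read-out basis: B score from integrated Fluo4 fluorescence ratio.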
TRPC4 agonist: activators of mouse TRPC4 channel, primary screen, Fluo4 calcium, HEK293 TRPC4beta/mu-opioid cells. Short transient receptor potential channel 4 (Mus musculus), Q9QUQ5. Fluo4 calcium fluorescence; stronger effect = higher value. B-score at 10 µM. 310,000 tested, 0.49% active;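 active = B-score above 5 SD of library B-scores, and initial fluorescence ratio not above library mean plus 5 SD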;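 note: positive B-score marks a calcium rise read as TRPC4 activation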
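Material: TRPC4beta and mu-opioid receptor HEK293 stable cells | Incubation: 45 min room-temperature Fluo4 loading, 110 s read | Detection: Kinetic Fluo4 calcium fluorescence | Measure: Integrated baseline-normalised fluorescence ratio, converted to per-well B score | Benchmarks: Low control buffer alone, high control maximal DAMGO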
TRPC6 inhibitor: mouse TRPC6 channel inhibitors, primary screen, cell-based, HEK293, membrane potential dye | ACh-evoked depolarization; stronger effect = lower value | AID 2553, 2010 | B-score at 10 µM | 310,000 tested, 1.1% active;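 active = B-score under library mean minus 3 SD, initial fluorescence not abnormally high, positive integrated signal ratio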;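 note: B-score derived from integrated fluorescence ratio over the kinetic read; more negative B-score means stronger inhibition of depolarization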
TRPC4 PAM: positive allosteric modulators of TRPC4, primary screen, cell-based, mouse TRPC4beta, HEK293 mu-opioid, Fluo-4 calcium; Short transient receptor potential channel 4 (Mus musculus), Q9QUQ5; DAMGO EC20, Fluo-4 Ca2+ flux; stronger effect = higher value; B-score at 10 µM; 310,000 tested, 0.42% active; AID 2227, 2009;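 active = B-score of calcium response area above 5 SD of library B-scores, with initial fluorescence ratio within 5 SD of library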;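 note: B-score of integrated fluorescence ratio over time as area under calcium response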
FID counter: compounds displacing fluorescent DNA intercalator, primary screen, artefact control for HCV NS3 helicase inhibitor project, biochemical, FID fluorescence; inhibition, % at 7.9 µM; AID 1845, 2009; DNA fluorescent intercalator displacement; 290,000 tested, 0.17% active; in the data active = inhibition above about 37%;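 note: 0% = vehicle and 100% = reference compound; higher means more ethidium bromide displaced from hairpin DNA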
TRPC4 sel inh 2: mouse TRPC4 off-target activity of TRPC6 inhibitors, second screen. shares compounds with TRPC6 inhibitor. HEK293 TRPC4/MOR, membrane potential dye fluorescence; channel activated by saturating DAMGO dose. inhibition, % at 10 µM. 920 tested, 42% active. AID 2776;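 active = compounds whose fluorescence signal differed from control wells by over 3 SD, either direction, in both duplicate plates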
TRPC4 spec: mouse TRPC4 modulation by TRPC6 hits, confirmation, selectivity assay for TRPC6 inhibitor project, cell-based, HEK293 TRPC4/mu-opioid, membrane potential dye; shares compounds with TRPC6 inhibitor; membrane potential fluorescence; activity change, negative = inhibition, % at 10 µM; 920 tested, 61% active;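 active = rise or fall in signal beyond 3 SD of buffer-only wells in both replicate plates, either sign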;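 note: integrated kinetic ratio of fluorescence range over baseline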
HEK293 MPD ctr 2-1: nonspecific membrane potential effects, parental HEK293, confirmation, counter-screen for TRPC6 inhibitor project, cell-based, second counter screen; shares compounds with TRPC6 inhibitor; parental HEK293 membrane potential dye fluorescence; maximal acetylcholine challenge after compound addition; signal change vs control, % at 10 µM; 920 tested, 31% active;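 active = membrane potential signal moving either way by over 3 SD of the maximum-effect control, in both duplicate plates, meaning non-specific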
HEK293 MPD ctr-1: membrane potential modulation in parental HEK293, confirmation, counter-screen for TRPC6 inhibitor project, cell-based | shares compounds with TRPC6 inhibitor | 920 tested, 60% active | parental HEK293 membrane potential dye fluorescence | membrane potential signal change, % at 10 µM | AID 2780, 2010;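 active = membrane potential signal shifting up or down by more than 3 SD of buffer-only wells, on both duplicate plates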
HEK293 MPD ctr-2: parental HEK293 membrane potential modulation, confirmation, counter-screen for TRPC6 modulator project, cell-based. 2,400 tested, 51% active. membrane potential dye fluorescence. membrane potential signal change, % at 10 µM. shares compounds with TRPC6 inhibitor;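 active = membrane potential signal moves up or down beyond 5 SD from buffer-only wells, on both duplicate plates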
HEK293 MPD ctr 2-2: second counter-screen for TRPC6 modulators: effect in parental HEK293 cells | shares compounds with TRPC6 inhibitor | membrane potential dye fluorescence; after compound, maximal acetylcholine stimulation | inhibition, % at 10 µM | 2,400 tested, 14% active | AID 488926;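 active = membrane potential signal drops by more than 5 SD from the mean control signal, in both duplicate plates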;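 note: plate controls were acetylcholine ECmax control wells for no effect and buffer only wells for full effect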
TRPC4 ctr mod: TRPC4 modulation by TRPC6 hit compounds, confirmation, selectivity assay for TRPC6 modulator project, cell-based, HEK293 TRPC4/mu-opioid, membrane potential dye, mouse; percent change from control (negative = decrease, positive = increase), % at 10 µM; 2,400 tested, 69% active; membrane potential fluorescence; shares compounds with TRPC6 inhibitor;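 active = membrane potential signal moved up or down beyond 5 SD of buffer control wells, in both duplicate plates, actives on both sides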;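 note: plate controls were assay buffer wells for no effect and DAMGO maximal-effect wells for full effect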
TRPC4 ctr inh 2: mouse TRPC4 off-target activity of TRPC6 modulators, second screen; shares compounds with TRPC6 inhibitor; HEK293 TRPC4/mu-opioid, membrane potential dye fluorescence; stimulated with maximal-effect DAMGO; inhibition, % at 10 µM; 2,400 tested, 55% active; AID 488928;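 active = drop in membrane potential signal beyond 5 SD of the control wells in both duplicate plates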;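 note: TRPC4 counter screen for TRPC6 hits run under conditions tuned for TRPC6 not TRPC4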
TRPC6 block conf: mouse TRPC6 channel inhibitors, confirmation, HEK293 cells, membrane potential dye, duplicate; ACh-evoked depolarization; 3,300 tested, 43% active; AID 488960, 2010; inhibition, % at 10 µM; shares compounds with TRPC6 inhibitor;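 active = fluorescence ratio falls more than 5 SD below the full-stimulation control mean, in both duplicate runs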;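 note: integrated fluorescence ratio of peak minus minimum over baseline after agonist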
TRPC6 act conf: mouse TRPC6 channel activators, confirmation, HEK293 cells, membrane potential dye, duplicate. shares compounds with TRPC6 inhibitor. HEK293-TRPC6 membrane potential dye fluorescence, FDSS. activation, % at 10 µM. 2,800 tested, 11% active. AID 488961, 2010;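 active = ratio signal rise beyond 5 SD above unstimulated control wells' mean, seen in both duplicate runs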;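 note: plate controls were buffer EC0 wells for no effect and acetylcholine ECmax response for full effect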
* hit, by the source's call; i = inactive; . = not tested or not shown. The list is not random: actives were taken first. Their share in the collection is about 2.3%.

SMILES | TRPC6 act | TRPC4 inh | TRPC4 agonist | TRPC6 inhibitor | TRPC4 PAM | FID counter | HEK293 MPD ctr-2 | HEK293 MPD ctr 2-2 | TRPC4 ctr mod | TRPC4 ctr inh 2 | TRPC6 block conf | TRPC6 act conf | others
COC(=O)CN1C(=S)N(c2ccc(Cl)cc2)C(=O)C1CC(=O)Nc1ccc(Cl)cc1 (configuration not stated) | i | i | i | -6.6* | i | 8 | -68%* | i | -20%* | 32%* | i | i
CC1=CC(C)(C)N2C(=O)C3(SCC(=O)N3c3ccc(O)cc3)c3cc(C)cc1c32 (configuration not stated) | i | i | i | i | 10* | -36 | . | . | . | . | . | .
CCN1CCN(c2cc(C)c3cc(NC(=O)c4cncc(Br)c4)ccc3n2)CC1 | i | i | i | -11* | i | 38* | . | . | . | . | i | i | TRPC4 sel inh 2=i;TRPC4 spec=-17%*;HEK293 MPD ctr 2-1=i;HEK293 MPD ctr-1=-164%*
COc1ccccc1CNC(=O)[C@H](C)NC(=O)C1CCN(C(=O)[C@@H]2CCCN2C(=O)OC(C)(C)C)CC1 | i | i | i | i | i | -33 | . | . | . | . | . | .
O=C(N[C@@H](Cc1c[nH]c2ccccc12)C(=O)O)C1CCN(S(=O)(=O)c2cccs2)CC1 | i | i | i | i | i | -31 | . | . | . | . | . | .
CCOC(=O)c1c2ccccc2[n+]([O-])n1[C@@H](C)C(N)=O | i | i | i | i | i | . | . | . | . | . | . | .
COC(=O)C1=C(C)N(c2cc(C)cc(C)c2)/C(=C/c2ccc(O)cc2)C1=O | i | i | i | -7.7* | i | -12 | i | i | -16%* | 67%* | i | i
CN1CCN(Cc2ccc(Sc3ccc(Cl)cc3)c([N+](=O)[O-])c2)CC1 | i | i | i | -6.5* | i | 35 | i | i | -14%* | 52%* | 44%* | i
CCOC(=O)C1=C(O)c2ccccc2C(=O)/C1=C\c1ccc(CC)cc1 | 15* | i | i | i | i | -7 | 552%* | i | 130%* | i | i | 182%*
CC1=CC(C)(C)N(C(=O)CNC2CCCCC2)c2cc(C)ccc21 | i | i | i | -5.6* | i | 17 | 126%* | i | 36%* | 58%* | 50%* | i
CC(=O)NCCOc1cccc2ccccc12 | i | i | i | i | i | -2 | . | . | . | . | . | .
O=C(NCCCN1CCOCC1)c1ccc2c(c1)N(Cc1cccc(Cl)c1)C(=O)CS2 | i | i | i | -5* | i | 14 | 664%* | 160%* | 133%* | 41%* | 93%* | .
C[N+]1(CC#CC(O)(c2ccccc2)c2ccccc2)CCCC1 | i | i | i | -7.3* | i | 4 | . | . | . | . | 91%* | i | TRPC4 sel inh 2=i;TRPC4 spec=i;HEK293 MPD ctr 2-1=-27%*;HEK293 MPD ctr-1=i
O=C(COc1ccccc1)Nc1c(C(=O)N2CCC(N3CCCCC3)CC2)oc2ccccc12 | i | i | i | i | i | 19 | . | . | . | . | . | .
CCN1CCN(c2nn3c(=O)c4ccccc4nc3c3ccccc23)CC1 | i | i | i | -5.3* | i | 17 | i | i | i | 52%* | 42%* | i
CC1(C)CC(=O)C/C(=N/NC(=O)COc2ccc3ccccc3c2Br)C1 | i | i | i | i | i | -39 | . | . | . | . | . | .
CCOc1cc2nc(-c3ccc(OC)c(OC)c3)nc(N3CC(C)OC(C)C3)c2cc1OC (configuration not stated) | i | i | i | -8.3* | i | -6 | . | . | . | . | i | i | TRPC4 sel inh 2=i;TRPC4 spec=-20%*;HEK293 MPD ctr 2-1=i;HEK293 MPD ctr-1=i
O=C(NC(=S)NNC(=O)c1cccs1)c1ccco1 | i | i | i | i | i | 0 | . | . | . | . | . | .
CCN1CCN(C(=O)c2ccc(Sc3ccccc3Cl)c([N+](=O)[O-])c2)CC1 | i | i | i | i | i | 6 | . | . | . | . | . | .
Cc1ccc(S(=O)(=O)N2CCCC2C(=O)NC2CCCCC2)cc1 (configuration not stated) | i | i | i | i | i | -11 | . | . | . | . | . | .
